Measured values as given in ChEMBL document CHEMBL1122670, “Synthesis of previously inaccessible quinazolines and 1,4-benzodiazepines as potential anticonvulsants” (J Med Chem, 1984).
Calls of active or inactive are those of the source.

What was measured:
Mus musculus [1] = assay: Effective dose (ED50) was determined in sc Met (pentylenetetrazole) seizure threshold test; I = Inactive.; format: functional, organism-based
Procedure, shortened: (§1)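 ADD Program screen in mice. Doses of 30, 100, 300 and 600 mg/kg were given, four animals per dose, with tests at 30 min and at 4 h. sc Met endpoint: no threshold seizure (single clonic spasm of 5 s) after an sc convulsant dose 99 of pentylenetetrazol. Rotorod assessed acute neurotoxicity. ED50/TD50 were estimated graphically; Litchfield-Wilcoxon 95% confidence limits were added for selected cases.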

Mus musculus [2] = organism: Mus musculus; assay: Compound was determined in rotarod test and expressed as TD50; I = Inactive.; format: ADME, organism-based; conditions: in vivo; procedure, shortened: as §1
Mus musculus [3] = assay: Evaluated for seizure threshold test at a dose 25 mg/kg &MST is the metrazole seizure threshold to persistent clonus; I = Inactive.; format: functional, organism-based; design: dose 25 mg/kg
Procedure, shortened: (§2)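 0.5% pentylenetetrazol (with 0.9% NaCl and 0.001% heparin) was infused into a lateral tail vein at 6.31 μL/s. Time to 3 s of persistent clonus (MST) or hindlimb tonic flexion (MMT) was converted to mg/kg infused. Tested at 0.5 h (some at 4 h or 1 h). Results are % change from controls, by Student's t test.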

Mus musculus [4] = assay: Evaluated for seizure threshold test at a dose 25 mg/kg &MMT is the maximal metrazole threshold to tonic flexion; I = Inactive.; format: functional, organism-based; design: dose 25 mg/kg; procedure, shortened: as §2
Mus musculus [5] = assay: Evaluated for seizure threshold test at a dose 300 mg/kg &MMT is the maximal metrazole threshold to tonic flexion.; format: functional; procedure, shortened: as §2
[6] = Compound was determined in rotarod test and expressed as TD50; format: ADME, organism-based; conditions: mouse, in vivo
Procedure, shortened: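 ADD Program screen in mice. Doses of 30, 100, 300 and 600 mg/kg were given, four animals per dose, with tests at 30 min and at 4 h. sc Met endpoint: no threshold seizure (single clonic spasm of 5 s) after an sc convulsant dose 99 of pentylenetetrazol. Rotorod assessed acute neurotoxicity.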

Mus musculus [7] = assay: Evaluated for seizure threshold test at a dose 300 mg/kg &MST is the metrazole seizure threshold to persistent clonus; NA - Inactive.; format: functional, organism-based; design: dose 300 mg/kg; procedure, shortened: as §2
Mus musculus [8] = assay: Effective dose (ED50) was determined in sc Met (pentylenetetrazole) seizure threshold test; format: functional; procedure, shortened: as §1
Mus musculus [9] = assay: Evaluated for seizure threshold test at a dose 300 mg/kg & MST is the metrazole seizure threshold to persistent clonus; I = Inactive.; format: functional, organism-based; design: dose 300 mg/kg; procedure, shortened: as §2
Mus musculus [10] = assay: Effective dose (ED50) was determined in sc Met (pentylenetetrazole) seizure threshold test; I = Inactive at all doses including 600 mg/kg; format: functional, organism-based; design: dose 600 mg/kg; procedure, shortened: as §1
Mus musculus [11] = assay: Evaluated for seizure threshold test at a dose 300 mg/kg & MMT is the maximal metrazole threshold to tonic flexion; I = Inactive.; format: functional, organism-based; design: dose 300 mg/kg; procedure, shortened: as §2
[12] = tested on: GABA-A receptor; anion channel; assay: Inhibition of binding to GABA-A central benzodiazepine receptor (Inactive at 80 uM); format: protein-complex assay, Mus musculus
Mus musculus [13] = assay: Evaluated for seizure threshold test at a dose 300 mg/kg &MST is the metrazole seizure threshold to persistent clonus; format: functional
Procedure, shortened: (§3)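 At 0.5 h (some at 1 or 4 h), 0.5% pentylenetetrazol in 0.9% NaCl with 0.001% heparin was infused into the tail vein at 6.31 μL/s. Time to 3 s persistent clonus (MST) or tonic flexion (MMT) was converted to mg/kg, reported as % change vs controls, Student's t test.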

Mus musculus [14] = assay: Evaluated for seizure threshold test at a dose 30 mg/kg &MST is the metrazole seizure threshold to persistent clonus; I = Inactive; format: functional, organism-based; design: dose 30 mg/kg; procedure, shortened: as §2
[15] = Compound was evaluated for median lethal dose; format: ADME, organism-based; conditions: mouse, in vivo
Mus musculus [16] = assay: Evaluated for seizure threshold test at a dose 30 mg/kg &MMT is the maximal metrazole threshold to tonic flexion.; format: functional; procedure, shortened: as §3
[17] = tested on: GABA-A receptor; anion channel; assay: Inhibition of binding to GABA-A central benzodiazepine receptor (Inactive); format: protein-complex assay, Mus musculus
Mus musculus [18] = assay: Evaluated for seizure threshold test at a dose 100 mg/kg & MST is the metrazole seizure threshold to persistent clonus; format: functional; procedure, shortened: as §3
Mus musculus [19] = assay: Evaluated for seizure threshold test at a dose 100 mg/kg & MMT is the maximal metrazole threshold to tonic flexion.; format: functional; procedure, shortened: as §3
Mus musculus [20] = assay: In vivo inhibition of Benzodiazepine (BDZ) binding in mice; format: functional, organism-based
Mus musculus [21] = assay: Evaluated for seizure threshold test at a dose 39 mg/kg & MMT is the maximal metrazole threshold to tonic flexion.; format: functional; procedure, shortened: as §3
Mus musculus [22] = assay: Evaluated for seizure threshold test at a dose 49 mg/kg & MST is the metrazole seizure threshold to persistent clonus; format: functional; procedure, shortened: as §3
Mus musculus [23] = assay: Evaluated for seizure threshold test at a dose 25 mg/kg &MST is the metrazole seizure threshold to persistent clonus; format: functional; procedure, shortened: as §3
Mus musculus [24] = assay: Evaluated for seizure threshold test at a dose 25 mg/kg &MMT is the maximal metrazole threshold to tonic flexion.; format: functional; procedure, shortened: as §2
[25] = target: GABA-A receptor; anion channel; assay: Binding affinity for umolar GABA-A central benzodiazepine receptor; format: protein-complex assay, Mus musculus
Mus musculus [26] = assay: Evaluated for seizure threshold test at a dose 300 mg/kg & MMT is the maximal metrazole threshold to tonic flexion; format: functional; procedure, shortened: as §2

SMILES | ED50 (Mus musculus [1]) | TD50 (Mus musculus [2]) | Change (Mus musculus [3]) | Change (Mus musculus [4]) | TD50 [6] | other results
Cc1cc(C(=O)c2ccccc2)c(O)c(C#N)c1C | inactive | Not Active | Not significant | Not significant | – | –
CC(=O)c1cc(-c2ccccc2)c(-c2ccccc2)c(C#N)c1N | – | – | – | – | > 600 mg/kg | Change (Mus musculus [5]): 20%; Change (Mus musculus [7]): inactive; ED50 (Mus musculus [8]): 260 mg/kg
Cc1cc2c(c(C#N)c1C)NC=NC2C1CCCCC1 (stereo not given) | – | – | – | – | > 600 mg/kg | Change (Mus musculus [9]): inactive; ED50 (Mus musculus [10]): inactive; Change (Mus musculus [11]): inactive; IC50 [12]: Not Active
Cc1cc2c(-c3ccccc3)ncnc2c(C#N)c1C | inactive | Not Active | Not significant | Not significant | – | –
CC(=O)c1cc(C)c(C)c(C#N)c1N | – | – | – | – | > 600 mg/kg | Change (Mus musculus [5]): 13%; Change (Mus musculus [13]): 15%; ED50 (Mus musculus [8]): 300 mg/kg
Cc1cc2c(C)ncnc2c(C#N)c1C | – | – | – | – | 45 mg/kg | ED50 (Mus musculus [10]): inactive; Change (Mus musculus [14]): inactive; LD50 [15]: 150 mg/kg; Change (Mus musculus [16]): -24%; IC50 [17]: Not Active
Cc1cc2c(c(C#N)c1C)NC(=O)CN=C2c1ccccc1F | – | – | – | – | 710 mg/kg | Change (Mus musculus [18]): 65%; Change (Mus musculus [19]): 50%; IC50 (Mus musculus [20]): 0.01 nM; Change (Mus musculus [21]): 30%; Change (Mus musculus [22]): 23%; ED50 (Mus musculus [8]): 48.9 mg/kg
Cc1cc2c(c(C#N)c1C)NC=NC2C (stereo not given) | – | – | – | – | 51.5 mg/kg | ED50 (Mus musculus [10]): inactive; Change (Mus musculus [23]): -36%; LD50 [15]: 150 mg/kg; Change (Mus musculus [24]): -56%
Cc1cc2c(-c3ccccc3)nc(O)nc2c(C#N)c1C | inactive | Not Active | Not significant | Not significant | – | –
Cc1cc(C(=O)c2ccccc2Cl)c(N)c(C#N)c1C | inactive | Not Active | Not significant | Not significant | – | –
Cc1cc2c(c(C#N)c1C)NC=NC2C1CC1 (stereo not given) | inactive | Not Active | Not significant | Not significant | – | –
Cc1cc(C(=O)c2ccccc2)c(N)c(C#N)c1C | inactive | Not Active | Not significant | Not significant | – | –
O=C1NC(=O)C(c2ccccc2)(c2ccccc2)N1 [PHENYTOIN] | – | – | – | – | – | Ki [25]: 155 µM
Cc1cc(C(=O)C2CCCCC2)c(N)c(C#N)c1C | – | – | – | – | > 600 mg/kg | Change (Mus musculus [9]): Not significant; Change (Mus musculus [26]): 17%; ED50 (Mus musculus [8]): 410 mg/kg
